Broadly, the Km is the concentration of substrate that gives half-maximal velocity. The term Kd denotes the free concentration of one partner at which half of the binding sites on the other are occupied at equilibrium, for simple one-to-one binding.

Entries after “also recorded” stand apart in the source; their conditions may differ.

The source of these data is publication PMC3321547 (Biochemistry, 2009).

Series [1] can be described thus: Sedimentation of single constructs, 25 mM KCl. In kind it is physicochemical. The note with it: A25 buffer, 0.1 mM ATP, 4 °C.
A further series has as its system kinesin head domains. The note with it: ref [6], cited from earlier work.
Series [2] has as its system DKH412. Put plainly: Inhibition of basal steady state ATPase of DKH412 head dimer. Conditions: no added KCl, 7 µM DKH412 monomer. In kind it is biochemical, Drosophila.
Another series has as its system DKH346. The series can be described thus: Inhibition of basal ATPase of monomeric DKH346. In kind it is biochemical, Drosophila. Conditions: 6.8 µM DKH346 (Fig. 3C). In short, it runs like this: (§1)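 Heads were Drosophila kinesin residues 1–346 (for the artificial dimer, fused via a TSGG linker to the GCN4-p1 coiled coil) or 1–357. Basal ATPase was run at 25 °C in A25 buffer (pH 6.9) with […], 2 mM PEP and 0.25 mM NADH, coupled to PK/LDH, KCl as indicated. A340 was read, with turbidity correction where needed. Tail-peptide titrations were fit to the quadratic mutual-depletion equation.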

In the next series the test system is K357SC. Put plainly: Inhibition of artificial dimer K357SC. In kind it is biochemical, Drosophila. The note with it: not shown.
For another series, the system named is DKH357. Put plainly: Inhibition of basal ATPase of monomeric DKH357. In kind it is biochemical, Drosophila. Conditions: 13.3 µM DKH357. In short, it runs like this: as §1
For series [3], the system named is DKH412. Put plainly: Inhibition of mADP release. In kind it is biochemical, Drosophila.
The next series addresses K346SC. Put plainly: Inhibition of basal ATPase of artificial dimer K346SC. In kind it is biochemical, Drosophila. The note with it: read-out: Kd, inhibition of basal ATPase; 6 µM K346SC monomer (Fig. 3C). The method, boiled down: as §1

For the molecule “DKH412: residues 1 to 412 of Drosophila kinesin with C-terminal HisTag; dimeric head construct”, the “s20,w, centrifuged alone” value in series [1] was 5.2 S.
As to `Nc1ncnc2c1ncn2[C@@H]1O[C@H](COP(=O)(O)OP(=O)(O)OP(=O)(O)O)[C@@H](O)[C@H]1O` [ATP], the Km in the series with kinesin head domains (read-out: KM for ATP, basal ATPase, absence of MTs) is roughly 2.5 nM. Also, the “net ATP binding and hydrolysis rate” value in the series with kinesin head domains was no less than 4 µM⁻¹ s⁻¹.
For the molecule “NF910-952: monomeric Drosophila kinesin tail peptide, residues 910-952, non-fusion version obtained by thrombin cleavage”, the “stoichiometry of inhibition of basal ATPase” value with DKH412 [2] is recorded as 1 tail peptide per two head peptides. Also, the “inhibition of monomeric DKH346 (in words)” value with DKH346 is “only poorly inhibited”. The “stoichiometry of inhibition of K357SC” value in the series on K357SC is recorded as “half-site stoichiometry”. For the same molecule, the “inhibition of monomeric DKH357 (in words)” value in the series on DKH357 is recorded as “only weakly inhibits; also recorded: not strongly inhibited”. For the same molecule, the “maximum extent of inhibition of mADP release” value with DKH412 [3] (50 mM KCl, 25 °C, pH 6.9, 0.2 µM DKH412) stood at 75%. Further, the “maximum inhibition of mADP release” value with DKH412 [3] (no added KCl, A25 buffer pH 6.9, 25 °C, 0.2 µM DKH412) is “over 80%”. The Kd at K346SC was 330 nM.
`Nc1ncnc2c1ncn2[C@@H]1O[C@H](COP(=O)(O)OP(=O)(O)O)[C@@H](O)[C@H]1O` [ADP]: the “rate of release as ADP” value in the series on kinesin head domains (basal) was ~ 0.01 s^−1.
